Here are results for four substances from PMC6714607 (ACS Omega, 2019).

Common to all, as to format: cell-based
Data set [1] has as its system THESCs uterus (immortalized fibroblast) cells. The data set can be described thus: XTT cell viability assay, THESCs uterus. The note with it: 1 μM, 72 h, 37 °C, triplicates in 96-well plates. Summed up: (§1)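 Cells were grown in DMEM with 10% FCS and penicillin/streptomycin, then seeded at 3×10^3 per well in 96-well plates. After 24 h attachment, the medium was replaced and conjugate or its scrambled-sequence control was added. Plates were incubated 72 h at 37 °C in humidified 5% CO2, and proliferation was read by XTT assay per the kit instructions.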
(In general: Tetrazolium assays rely on reduction of a dye to a coloured formazan, in cell work by metabolically active cells.)

Data set [2] has as its system normal uterus human fibroblast cells produced from a patient (Nf08 uterus). The data set is described as follows: XTT cell viability assay, Nf08 uterus. Particulars: 1 μM, 72 h, 37 °C, triplicates in 96-well plates, Figure S9. Put shortly:
as §1

Data set [3] relates to U87MG glioblastoma cells. The data set can be described thus: Colony formation. Particulars: 1.0 μM for 24 h, colonies counted after 2 weeks, triplicates. Summed up:
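U87MG cells in DMEM with 10% FCS were treated for 24 h with 1.0 μM conjugate or its scrambled-sequence control. Cells were then seeded at 1000 and 500 per well in triplicate six-well plates. After 14 days, colonies were fixed with 2.5% glutaraldehyde for 10 min, stained with 1% methylene blue and counted. Colony numbers were taken from the triplicate plates.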

Data set [4] relates to U87MG glioblastoma cells. The data set is described as follows: XTT cell viability assay, U87MG. The note with it: 1 μM, 72 h, 37 °C, triplicates in 96-well plates. Summed up: as §1
In the next data set the test system is miR-155. The data set can be described thus: miR-155 expression by quantitative RT-PCR after PNA conjugate treatment. Particulars: U87MG cells, 0.5 μM PNA conjugate, 24 h, 37 °C, qRT-PCR in triplicates. Put shortly: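 U87MG cells were treated with 0.5 μM conjugate or its scrambled-sequence control for 24 h at 37 °C. Total microRNA was isolated, and cDNA was synthesised from 1 μg RNA. miR-155 was quantified by SYBR Green real-time PCR with miR-155-specific primers, in triplicate.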
(In general: Quantitative PCR measures a nucleic acid by following its amplification.)

In data set [5] the test system is U87MG glioblastoma cells. The data set is described as follows: Confocal colocalization with Lyso-Tracker Red and Hoechst. The note with it: 0.5 μM, 3 h, 37 °C, Lyso-Tracker Red and Hoechst staining. Put shortly:
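U87MG cells were plated 12 h beforehand on glass chamber slides and grown to 70–80% confluence. They were given 0.5 μM FITC-labelled conjugate in fresh complete medium for 3 h at 37 °C under 5% CO2, then washed twice with PBS. Staining was 50 nM LysoTracker Red for 20–30 min at 37 °C, PBS washes, then 0.01 mM Hoechst for 15 min. Cells were fixed in 4% formaldehyde and imaged by confocal laser scanning microscopy.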

A further data set relates to U87MG cells. The data set is described as follows: FACS analysis of FITC-labeled PNA conjugate uptake. The note with it: 0.5 μM, 2 h. Put shortly:
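U87MG cells were seeded at 2.0×10^5 per well and left to adhere overnight. They were given 0.5 μM FITC-labelled conjugate in DMEM with 10% FCS for 2 h at 37 °C, either alone, with 10 mM NaN3 plus 10 mM 2-deoxy-D-glucose, or held at 4 °C. Cells were PBS-washed, trypsinised, pelleted, resuspended in cold PBS and filtered. Flow cytometry used 488 nm excitation, gated on untreated cells, and gave the % FITC-positive cells. Each condition was run in two repeats.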
(In flow cytometry, cells or beads pass a laser one at a time.)

Turning to “5′-ACCCAATCGTCAGATTCCATATA-3′-C9 (head to tail) [C9–PNA-Scr]”, the “effect on viability of THESCs uterus cells” value in data set [1] is listed as “negligible effects”. In addition, the “effect on viability of Nf08 uterus normal human fibroblast cells” value in data set [2] was “negligible effects”.

On to “5′-ACCCCTATCACAATTAGCATTAA-3′-C9 (head to tail) [C9–PNA]”, for which the “effect on viability of THESCs uterus cells” value in data set [1] is “negligible effects”. For the same substance, the colony formation result in the data set with U87MG glioblastoma cells [3] was “substantial decrease in colony formation”. Further, the “reduction in cell viability in comparison to the C9–PNA-Scr control” value in the data set on U87MG glioblastoma cells [4] is > 80%. Besides, the “effect on viability of Nf08 uterus normal human fibroblast cells” value in data set [2] is given as “negligible effects”. Also, the “decrease in miR-155 in comparison to the scrambled control” value with miR-155 was “over 80%”.

As for “FITC-Ahx-5′-ACCCCTATCACAATTAGCATTAA-3′-C9 (head to tail) [C9–PNA–FITC]”, in the data set on U87MG glioblastoma cells [5], the “cellular localization of FITC-labeled PNA” value is listed as “predominantly found in lysosomes and, to a lesser extent, in nuclei” and the “cellular uptake by confocal microscopy of stained, fixed cells” value is “strong punctate green signals”. Moreover, the “cellular uptake at 4 °C (ATP depletion) by FACS” value with U87MG cells (4 °C, versus control at 37 °C, two repeats) is given as “clear decrease in cellular uptake”. Further, the “cellular uptake with 10 mM NaN3/10 mM 2-deoxy-D-glucose by FACS” value with U87MG cells (37 °C, versus control without inhibitors, two repeats) is “clear decrease in cellular uptake”.

Consider “FITC-Ahx-5′-ACCCCTATCACAATTAGCATTAA-3′-dK4 [dK4–PNA–FITC]”, for which, in the data set with U87MG glioblastoma cells [5], the “cellular uptake by confocal microscopy of stained, fixed cells” value is “negligible uptake”. For the same substance, the “cellular uptake, change in FITC fluorescence by FACS” value in the data set on U87MG cells (37 °C, complete medium, flow cytometry 488 nm) is on record as “almost no change in fluorescence”.
